{
  "source": "ChEMBL document CHEMBL1142379",
  "about": "“Substituted 2-oxo-azepane derivatives are potent, orally active gamma-secretase inhibitors” (Bioorg Med Chem Lett, 2008)",
  "key": {"Gamma-secretase": {"target": "Gamma-secretase", "experiment": "Inhibition of human gamma secretase in HEK293 cells assessed as reduction of amyloid beta level by ELISA", "format": "cell-based"}, "[1]": {"experiment": "Ratio of drug level in brain to plasma in PS2APP transgenic mouse at 20 mg/kg, po after 2 hrs", "format": "ADME, organism-based", "set-up": "dose 20 mg/kg, route oral", "conditions": "read-out: BPR", "in_short": "(§1)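 Single 20 mg/kg oral dose in mice; plasma and brain concentrations taken at 2 h, brain/plasma ratio calculated; N = 3.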"}, "[2]": {"experiment": "Clearance in human microsomes assessed per mg of protein", "format": "ADME, Microsome", "in_short": "(§2)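 Intrinsic clearance in human and mouse liver microsomes, expressed as µl/min/mg protein.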"}, "[3]": {"experiment": "Clearance in mouse microsomes assessed per mg of protein", "format": "ADME, Liver, Microsome", "in_short": "as §2"}, "Mus musculus [4]": {"tested_on": "Mus musculus", "experiment": "Inhibition of human gamma secretase expressed in PS2APP transgenic mouse at 20 mg/kg, po after 3 days", "format": "functional, organism-based", "set-up": "dose 20 mg/kg", "in_short": "(§3)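 PS2APP transgenic mice (human APP driven by neuron-specific Thy1 promoter) dosed 3 × 20 mg/kg po or ip; γ-secretase inhibition read as accumulation of CTFβ in total brain by Western blot, chemiluminescent band quantified and normalized to an endogenous control protein; reference inhibitor LY411575.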"}, "Mus musculus [5]": {"tested_on": "Mus musculus", "experiment": "Inhibition of human gamma secretase expressed in PS2APP transgenic mouse at 20 mg/kg, ip after 3 days", "format": "functional, organism-based", "set-up": "dose 20 mg/kg", "in_short": "as §3"}, "LLC-PK1 [6]": {"tested_on": "LLC-PK1", "experiment": "Ratio of permeability from basolateral to apical over apical to basolateral side of the pig LLC-PK1 cell transfected with human MDR1 at 1 uM in presence of elacridar", "format": "ADME, cell-based, Sus scrofa", "conditions": "llc-pk1, 1 µM", "in_short": "(§4)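 Bidirectional transport across LLC-PK1 monolayers exogenously expressing human MDR1 (P-gp), compound at 1 μM; apical-to-basolateral and reverse permeabilities measured, export ratio derived; run with and without elacridar (5 μM) as transport inhibitor. Passive permeability estimated from experiments with active transport inhibited.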"}, "LLC-PK1 [7]": {"tested_on": "LLC-PK1", "experiment": "Ratio of permeability from basolateral to apical over apical to basolateral side of the pig LLC-PK1 cell transfected with human MDR1 at 1 uM", "format": "ADME, cell-based, Sus scrofa", "conditions": "llc-pk1, 1 µM", "in_short": "as §4"}, "[8]": {"experiment": "Drug level in PS2APP transgenic mouse brain at 20 mg/kg, po after 2 hrs", "format": "ADME, organism-based", "set-up": "dose 20 mg/kg, route oral", "conditions": "read-out: Drug uptake", "in_short": "as §1"}, "MDR1": {"tested_on": "MDR1", "experiment": "Permeability from apical to basolateral side of pig LLC-PK1 cell transfected with human MDR1", "format": "ADME, cell-based, Sus scrofa", "conditions": "read-out: permeability", "in_short": "as §4"}, "[9]": {"experiment": "Distribution coefficient, log D of the compound", "format": "physicochemical", "conditions": "octanol/water"}, "[10]": {"experiment": "Solubility of the compound", "format": "physicochemical"}},
  "note": "Active and inactive are the calls of the source. The rule behind the calls is not given here.",
  "data": [
    {"compound": "CC1(C)CCCC(N(Cc2ccc(C(=O)NC3CC3)cc2)S(=O)(=O)c2ccc(Cl)cc2)C(=O)N1", "note": "(centres undefined)", "values": [
      {"measurement": "IC50", "setting": "Gamma-secretase", "value": "> 20000", "unit": "nM"}
    ]},
    {"compound": "CN(C)C(=O)c1ccc(CN(C2CCCCNC2=O)S(=O)(=O)c2ccc(Cl)cc2)cc1", "note": "(centres undefined)", "values": [
      {"measurement": "IC50", "setting": "Gamma-secretase", "value": 2000, "unit": "nM"}
    ]},
    {"compound": "COc1ccc(CN([C@@H]2CC(F)(F)CCNC2=O)S(=O)(=O)c2ccc(Cl)cc2)c(F)c1F", "values": [
      {"measurement": "Kp at 2 h", "setting": "[1]", "value": "< 0.1"},
      {"measurement": "microsomal CLint", "setting": "[2]", "value": 19, "unit": "µL/min/mg"},
      {"measurement": "microsomal CLint", "setting": "[3]", "value": 121, "unit": "µL/min/mg"}
    ]},
    {"compound": "O=C(NC1CC1)c1ccc(CN(C2CCCCNC2=O)S(=O)(=O)c2ccc(Cl)cc2)cc1", "note": "(centres undefined)", "values": [
      {"measurement": "IC50", "setting": "Gamma-secretase", "value": 170, "unit": "nM"}
    ]},
    {"compound": "COc1ccc(CN(C2CCCCNC2=O)S(=O)(=O)c2ccc(Cl)cc2)c(F)c1", "note": "(centres undefined)", "values": [
      {"measurement": "IC50", "setting": "Gamma-secretase", "value": 150, "unit": "nM"}
    ]},
    {"compound": "COc1ccc(CN([C@@H]2CC(F)(F)CCNC2=O)S(=O)(=O)c2ccc(Cl)cc2)c(F)c1", "values": [
      {"measurement": "microsomal CLint", "setting": "[2]", "value": 13, "unit": "µL/min/mg"},
      {"measurement": "IC50", "setting": "Gamma-secretase", "value": 20, "unit": "nM"},
      {"measurement": "microsomal CLint", "setting": "[3]", "value": 105, "unit": "µL/min/mg"}
    ]},
    {"compound": "NC(=O)c1ccc(CN([C@@H]2CCCCNC2=O)S(=O)(=O)c2ccc(Cl)cc2)cc1", "values": [
      {"measurement": "IC50", "setting": "Gamma-secretase", "value": 80, "unit": "nM"}
    ]},
    {"compound": "CC(C)(C)C1CCNC(=O)C(N(Cc2ccc(C(=O)NC3CC3)cc2)S(=O)(=O)c2ccc(Cl)cc2)C1", "note": "(racemic)", "values": [
      {"measurement": "microsomal CLint", "setting": "[2]", "value": 93, "unit": "µL/min/mg"},
      {"measurement": "IC50", "setting": "Gamma-secretase", "value": 120, "unit": "nM"},
      {"measurement": "microsomal CLint", "setting": "[3]", "value": 110, "unit": "µL/min/mg"}
    ]},
    {"compound": "O=C1NCCC1N(Cc1ccc2c(c1)OCO2)S(=O)(=O)c1ccc(Cl)cc1", "note": "(centres undefined)", "values": [
      {"measurement": "IC50", "setting": "Gamma-secretase", "value": "> 20000", "unit": "nM"}
    ]},
    {"compound": "O=C(NC1CC1)c1ccc(CN(C2CC(C(F)(F)F)CCNC2=O)S(=O)(=O)c2ccc(Cl)cc2)cc1", "note": "(racemic)", "values": [
      {"measurement": "microsomal CLint", "setting": "[2]", "value": 19, "unit": "µL/min/mg"},
      {"measurement": "IC50", "setting": "Gamma-secretase", "value": 20, "unit": "nM"},
      {"measurement": "microsomal CLint", "setting": "[3]", "value": 39, "unit": "µL/min/mg"}
    ]},
    {"compound": "CC1(C)CCNC(=O)[C@H](N(Cc2ccc(C(=O)NC3CC3)cc2)S(=O)(=O)c2ccc(Cl)cc2)C1", "values": [
      {"measurement": "microsomal CLint", "setting": "[2]", "value": 36, "unit": "µL/min/mg"},
      {"measurement": "IC50", "setting": "Gamma-secretase", "value": 15, "unit": "nM"},
      {"measurement": "microsomal CLint", "setting": "[3]", "value": 655, "unit": "µL/min/mg"}
    ]},
    {"compound": "CC1(C)CCNC(=O)C(N(Cc2ccc(C(=O)NC3CC3)cc2)S(=O)(=O)c2ccc(Cl)cc2)C1", "note": "(centres undefined)", "values": [
      {"measurement": "microsomal CLint", "setting": "[2]", "value": 45, "unit": "µL/min/mg"},
      {"measurement": "IC50", "setting": "Gamma-secretase", "value": 6, "unit": "nM"},
      {"measurement": "microsomal CLint", "setting": "[3]", "value": 191, "unit": "µL/min/mg"}
    ]},
    {"compound": "CC1(C)CCCNC(=O)C1N(Cc1ccc(C(=O)NC2CC2)cc1)S(=O)(=O)c1ccc(Cl)cc1", "note": "(centres undefined)", "values": [
      {"measurement": "IC50", "setting": "Gamma-secretase", "value": 390, "unit": "nM"}
    ]},
    {"compound": "COc1ccc(CN(C2CCCCNC2=O)S(=O)(=O)c2ccc(Cl)cc2)cn1", "note": "(centres undefined)", "values": [
      {"measurement": "IC50", "setting": "Gamma-secretase", "value": 900, "unit": "nM"}
    ]},
    {"compound": "CC1(C)CCC(N(Cc2ccc(C(=O)NC3CC3)cc2)S(=O)(=O)c2ccc(Cl)cc2)C(=O)NC1", "note": "(centres undefined)", "values": [
      {"measurement": "IC50", "setting": "Gamma-secretase", "value": 3500, "unit": "nM"}
    ]},
    {"compound": "O=C(O)CCc1ccc(CN([C@@H]2CCCCNC2=O)S(=O)(=O)c2ccc(Cl)cc2)cc1", "values": [
      {"measurement": "IC50", "setting": "Gamma-secretase", "value": 140, "unit": "nM"}
    ]},
    {"compound": "O=C(NC1CC1)c1ccc(CN([C@@H]2CCC(F)(F)CNC2=O)S(=O)(=O)c2ccc(Cl)cc2)cc1", "values": [
      {"measurement": "microsomal CLint", "setting": "[3]", "value": 5.4, "unit": "µL/min/mg"}
    ]},
    {"compound": "O=C1NCCCCCC1N(Cc1ccc2c(c1)OCO2)S(=O)(=O)c1ccc(Cl)cc1", "note": "(centres undefined)", "values": [
      {"measurement": "IC50", "setting": "Gamma-secretase", "value": 9000, "unit": "nM"}
    ]},
    {"compound": "O=C(NC1CC1)c1ccc(CN([C@@H]2CC(F)(F)CCNC2=O)S(=O)(=O)c2ccc(Cl)cc2)cc1", "values": [
      {"measurement": "microsomal CLint", "setting": "[2]", "value": 1.9, "unit": "µL/min/mg"},
      {"measurement": "IC50", "setting": "Gamma-secretase", "value": 4, "unit": "nM"},
      {"measurement": "microsomal CLint", "setting": "[3]", "value": 2.2, "unit": "µL/min/mg"},
      {"measurement": "Activity", "setting": "Mus musculus [4]", "value": "inactive"},
      {"measurement": "Activity", "setting": "Mus musculus [5]", "value": "inactive"}
    ]},
    {"compound": "COc1ccc(CN([C@@H]2CC(F)(F)CCNC2=O)S(=O)(=O)c2ccc(Cl)cc2)cn1", "values": [
      {"measurement": "Kp at 2 h", "setting": "[1]", "value": 0.06},
      {"measurement": "microsomal CLint", "setting": "[2]", "value": 9, "unit": "µL/min/mg"},
      {"measurement": "IC50", "setting": "Gamma-secretase", "value": 30, "unit": "nM"},
      {"measurement": "Ratio", "setting": "LLC-PK1 [6]", "value": 1},
      {"measurement": "Ratio", "setting": "LLC-PK1 [7]", "value": 2.2},
      {"measurement": "microsomal CLint", "setting": "[3]", "value": 72, "unit": "µL/min/mg"},
      {"measurement": "concentration at 2 h", "setting": "[8]", "value": 60, "unit": "ng/g"},
      {"measurement": "Papp A→B", "setting": "MDR1", "value": 28, "unit": "×10⁻⁶ cm/s"},
      {"measurement": "Activity", "setting": "Mus musculus [4]", "value": "Active"}
    ]},
    {"compound": "CC(C)C[C@H](C(=O)NO)N(Cc1ccc2c(c1)OCO2)S(=O)(=O)c1ccc(Cl)cc1", "values": [
      {"measurement": "IC50", "setting": "Gamma-secretase", "value": 2600, "unit": "nM"}
    ]},
    {"compound": "CC(C)C1CCNC(=O)C(N(Cc2ccc(C(=O)NC3CC3)cc2)S(=O)(=O)c2ccc(Cl)cc2)C1", "note": "(racemic)", "values": [
      {"measurement": "microsomal CLint", "setting": "[2]", "value": 51, "unit": "µL/min/mg"},
      {"measurement": "IC50", "setting": "Gamma-secretase", "value": 40, "unit": "nM"},
      {"measurement": "microsomal CLint", "setting": "[3]", "value": 203, "unit": "µL/min/mg"}
    ]},
    {"compound": "CC(C)C[C@H](C(N)=O)N(Cc1ccc2c(c1)OCO2)S(=O)(=O)c1ccc(Cl)cc1", "values": [
      {"measurement": "microsomal CLint", "setting": "[2]", "value": 34, "unit": "µL/min/mg"},
      {"measurement": "IC50", "setting": "Gamma-secretase", "value": 8, "unit": "nM"},
      {"measurement": "microsomal CLint", "setting": "[3]", "value": 282, "unit": "µL/min/mg"},
      {"measurement": "logD", "setting": "[9]", "value": "> 3"},
      {"measurement": "solubility", "setting": "[10]", "value": "< 1", "unit": "µg/mL"}
    ]},
    {"compound": "O=C1NCCCC1N(Cc1ccc2c(c1)OCO2)S(=O)(=O)c1ccc(Cl)cc1", "note": "(centres undefined)", "values": [
      {"measurement": "IC50", "setting": "Gamma-secretase", "value": 14000, "unit": "nM"}
    ]}
  ]
}
